This is an account of results in ChEMBL document CHEMBL1140037, “Effect of cathepsin K inhibitors on bone resorption” (J Med Chem, 2008).

As a reminder, the clearance is the volume of plasma or blood freed of the substance per unit of time. In general, half-life refers to the time in which the quantity being followed falls by half. By IC50 is commonly meant the point on the concentration scale where inhibition reaches its midpoint.

Calls of active or inactive are those of the source. No cut-off for these calls is given here. A value given as a limit tells only on which side of the number the result lay.

Series [1] is described as follows: Plasma clearance in Sprague-Dawley rat at 1 mg/mL/kg, iv. It counts as ADME, organism-based.
Series [2] relates to Cynomolgus monkey. Description: Antibone resorptive activity in cynomolgus monkey assessed as reduction of C-terminal telopeptidase of type 1 collagen degradation at 2 mg/kg/day, po measured before 8 hrs after 14 days of administration by CrossLaps ELISA. It counts as functional, organism-based. As to conditions: Macaca fascicularis. The essentials:
(§1)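 Cynomolgus monkeys given 2 mg/kg orally once daily for 14 days. CTx measured by CrossLaps ELISA before and 8 h after dosing on day 1 and on days 7 and 14, and at 24 h after the first dose. Vehicle group run in parallel to allow for daily CTx fluctuation. Means and SEM, n = 4, 5; t-test against vehicle control.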
(In general: ELISA stands for enzyme-linked immunosorbent assay.)

The nature of series [3]: Drug level in Sprague-Dawley rat serum at 100 mg/kg/day, po for 11 days measured on 25 hrs after final administration. As to conditions: read-out: Drug uptake. Details: route oral. It counts as ADME, organism-based. The essentials:
(§2)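 Rats dosed orally with 100 mg/kg once daily for 11 days. Compound concentration in bone marrow and serum measured 25 h after the final dose on day 11. BM/serum ratio calculated from the two concentrations.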

A short description of series [4]: Half life in Sprague-Dawley rat at 1 mg/mL/kg, iv. It counts as ADME, organism-based. As to conditions: in vivo.
Series [5] concerns Rattus norvegicus. Description: Antibone resorptive activity in Sprague-Dawley rat assessed as inhibition of cathepsin K-mediated C-terminal telopeptidase of type 1 collagen degradation at 100 mg/kg/day, po for 11 days measured on 24 hrs after final administration by RatLaps ELISA. It counts as functional. Also on record: scale not given: the % may be the effect or the level left. The essentials:
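Intact rats dosed orally with 100 mg/kg once daily for 11 days. Urine collected for 24 h after the final dose on day 11; CTx measured by RatLaps ELISA. Inhibition expressed as percentage of vehicle-treated controls.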

The test system of series [6] is Cynomolgus monkey. The experiment in a line: Antibone resorptive activity in cynomolgus monkey assessed as reduction of C-terminal telopeptidase of type 1 collagen degradation at 2 mg/kg/day, po measured before 8 hrs after 7 days of administration by CrossLaps ELISA. It counts as functional, organism-based. As to conditions: Macaca fascicularis. The essentials:
as §1

For series [7], the system named is Cynomolgus monkey. Description: Toxicity in cynomolgus monkey at 2 mg/kg/day, po for 14 days. It counts as organism-based, Macaca fascicularis. Conditions: in vivo, 336 h. Also on record: route oral.
The nature of series [8]: Bioavailability in Sprague-Dawley rat at 3 mg/5 mL/kg, po. It counts as ADME, organism-based. Conditions: in vivo.
The test system of series [9] is Cynomolgus monkey. The experiment in a line: Antibone resorptive activity in cynomolgus monkey assessed as reduction of cathepsin K-mediated C-terminal telopeptidase of type 1 collagen degradation at 2 mg/kg/day, po measured after 8 hrs after 14 days of administration by CrossLaps ELISA. As to conditions: Macaca fascicularis. It counts as functional, organism-based. The essentials: as §1

The test system of series [10] is Cynomolgus monkey. Description: Antibone resorptive activity in cynomolgus monkey assessed as reduction of C-terminal telopeptidase of type 1 collagen degradation at 2 mg/kg/day, po measured before 8 hrs after first administration by CrossLaps ELISA. It counts as functional, organism-based. As to conditions: Macaca fascicularis. In short, it runs like this:
as §1

Series [11] can be described thus: Volume of distribution at steady state in Sprague-Dawley rat at 1 mg/mL/kg, iv. It counts as ADME, organism-based. As to conditions: in vivo, read-out: Vdss.
Series [12] relates to Cynomolgus monkey. The experiment in a line: Antibone resorptive activity in cynomolgus monkey assessed as reduction of C-terminal telopeptidase of type 1 collagen degradation at 2 mg/kg/day, po measured after 8 hrs after 7 days of administration by CrossLaps ELISA. It counts as functional, organism-based. Conditions: Macaca fascicularis. The essentials: as §1
Series [13] has as its target T1, Cathepsin K (Rattus norvegicus, UniProt O35186).
T1 sequence (O35186 whole entry): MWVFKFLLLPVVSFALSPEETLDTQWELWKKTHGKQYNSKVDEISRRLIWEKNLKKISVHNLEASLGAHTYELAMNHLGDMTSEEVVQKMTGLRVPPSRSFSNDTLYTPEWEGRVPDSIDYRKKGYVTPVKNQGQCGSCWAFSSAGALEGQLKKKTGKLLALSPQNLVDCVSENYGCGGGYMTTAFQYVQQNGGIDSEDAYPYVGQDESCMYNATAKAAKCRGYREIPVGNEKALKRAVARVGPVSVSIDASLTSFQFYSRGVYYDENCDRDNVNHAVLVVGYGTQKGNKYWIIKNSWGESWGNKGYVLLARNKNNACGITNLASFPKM
The experiment in a line: Inhibition of rat recombinant cathepsin K expressed in Sf21 cells by fluorescence assay.

The nature of series [14]: Drug level in Sprague-Dawley rat bone marrow at 100 mg/kg/day, po for 11 days measured on 25 hrs after final administration. Conditions: read-out: Drug uptake. Details: route oral. It counts as ADME, organism-based. The essentials:
as §2

Series [15] relates to Cynomolgus monkey. Description: Antibone resorptive activity in cynomolgus monkey assessed as reduction of C-terminal telopeptidase of type 1 collagen degradation at 2 mg/kg/day, po measured after 24 hrs after first administration by CrossLaps ELISA. It counts as functional, organism-based. Conditions: Macaca fascicularis. In short, it runs like this: as §1
Series [16] can be described thus: Ratio of drug level in bone marrow to serum in po dosed Sprague-Dawley rat. It counts as ADME, organism-based. Conditions: in vivo. The essentials:
as §2

Series [17] deals with T2, Cathepsin K (Homo sapiens, UniProt P43235).
T2 sequence (P43235 whole entry): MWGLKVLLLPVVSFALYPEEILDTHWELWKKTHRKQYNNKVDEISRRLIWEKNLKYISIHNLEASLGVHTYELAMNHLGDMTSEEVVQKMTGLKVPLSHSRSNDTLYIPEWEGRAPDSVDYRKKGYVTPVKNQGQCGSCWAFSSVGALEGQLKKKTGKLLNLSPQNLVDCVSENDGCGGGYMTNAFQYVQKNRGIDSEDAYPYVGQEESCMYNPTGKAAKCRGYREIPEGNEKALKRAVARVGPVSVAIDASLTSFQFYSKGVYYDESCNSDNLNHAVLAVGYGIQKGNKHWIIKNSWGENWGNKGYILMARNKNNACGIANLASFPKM
Description: Inhibition of human recombinant cathepsin K by fluorescence assay. The essentials:
(§3)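 Recombinant human cathepsins K, L and S, inhibition read in a fluorescence assay; IC50 values reported.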

The nature of series [18]: Half life in Sprague-Dawley rat at 4 umol/mL/kg, iv. It counts as ADME, organism-based. Conditions: in vivo. The essentials:
(§4)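 Male Sprague-Dawley rats, cassette dosing, iv and oral. Plasma levels by LC-MS/MS. Half-life is the noncompartmental terminal elimination estimate. Clearance, steady-state volume of distribution and bioavailability derived from the profiles.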

A short description of series [19]: Volume of distribution at steady state in Sprague-Dawley rat at 4 umol/mL/kg, iv. As to conditions: in vivo, read-out: Vdss. It counts as ADME, organism-based. The essentials: as §4
Series [20] is described as follows: Plasma clearance in Sprague-Dawley rat at 4 umol/mL/kg, iv. It counts as ADME, organism-based. The essentials:
as §4

Series [21] has as its system Rattus norvegicus. Description: (§5) Bioavailability in Sprague-Dawley rat at 10 umol/5 mL/kg, po. It counts as ADME, organism-based. Conditions: in vivo. In short, it runs like this:
as §4

Series [22] deals with Cathepsin S (Homo sapiens, UniProt P25774). Description: Inhibition of human recombinant cathepsin S by fluorescence assay. In short, it runs like this:
as §3

Series [23] addresses Procathepsin L (Homo sapiens, UniProt P07711). The experiment in a line: Inhibition of human recombinant cathepsin L by fluorescence assay. In short, it runs like this: as §3
Series [24] in a line: as §5. It counts as ADME, organism-based. As to conditions: Sprague-Dawley, in vivo, 10 umol/5 mL/kg. In short, it runs like this: as §4

Chain of Cathepsin S (P25774 whole entry): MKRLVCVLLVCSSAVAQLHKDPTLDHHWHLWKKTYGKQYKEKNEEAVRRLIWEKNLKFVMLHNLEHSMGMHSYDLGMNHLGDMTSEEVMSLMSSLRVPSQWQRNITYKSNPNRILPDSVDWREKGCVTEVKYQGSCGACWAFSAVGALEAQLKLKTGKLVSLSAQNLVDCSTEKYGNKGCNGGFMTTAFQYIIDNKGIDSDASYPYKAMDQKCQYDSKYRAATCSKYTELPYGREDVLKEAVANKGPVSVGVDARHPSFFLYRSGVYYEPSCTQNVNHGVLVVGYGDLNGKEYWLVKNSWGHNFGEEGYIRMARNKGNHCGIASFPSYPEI
Chain of Procathepsin L (P07711 whole entry): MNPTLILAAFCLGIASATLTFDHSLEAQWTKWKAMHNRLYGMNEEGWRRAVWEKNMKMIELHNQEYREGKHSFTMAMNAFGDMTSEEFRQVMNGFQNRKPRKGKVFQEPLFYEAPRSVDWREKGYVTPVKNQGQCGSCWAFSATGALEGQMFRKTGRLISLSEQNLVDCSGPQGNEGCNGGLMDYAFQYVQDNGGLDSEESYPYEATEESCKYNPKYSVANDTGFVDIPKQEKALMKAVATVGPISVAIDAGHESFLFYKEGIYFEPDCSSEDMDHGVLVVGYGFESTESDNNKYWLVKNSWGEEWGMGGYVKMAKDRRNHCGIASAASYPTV

Molecule `CC(C)(C)Cn1c(CN2C(=O)CC3(CCNCC3)C2=O)cc2cnc(C#N)nc21` gave a clearance in series [1] of 238 mL/min/kg. The outcome in series [2], in [6], in series [9], in series [10], in series [12] and in [15] was Active. For the same molecule, the concentration at 25 h was found to be 960 nM in series [3] and 33500 nM in series [14]. Further, the half-life in series [4] was 4.7 h. Also, the Activity in series [5] is reported as 73.2%; in [7], “Non-toxic”. In addition, the bioavailability in series [8] turned out to be 98%. Besides, in series [11], the Vd was 97.2 L/kg. Moreover, in series [13], the IC50 came out at 30 nM. Also, the Drug uptake in series [16] came to 34.9.

Regarding `CC(C)(C)Cn1c(CN2C(=O)NC3(CCNCC3)C2=O)cc2cnc(C#N)nc21`, the IC50 in series [17] was less than 1 nM; in [13], 76 nM; in [22] it was greater than 1000 nM; in [23] it was greater than 1000 nM. Besides, in [18], the half-life is 3.3 h. In addition, the Vd in series [19] came to 59.2 L/kg. Also, the clearance in [20] was 245 mL/min/kg. Also, the Activity entry in series [21] is recorded as “Not Active”.

On to `CN1C(=O)NC2(CCN(Cc3cc4cnc(C#N)nc4n3CC(C)(C)C)CC2)C1=O`, for which the figures for the concentration at 25 h in series [3] and in series [14] were 64 nM and 302 nM, respectively. Also, the Activity in series [5] is listed as 6.8%. In addition, the half-life in [18] is 1.4 h. The Vd in series [19] is 4.3 L/kg. For the same molecule, the clearance in series [20] was 35 mL/min/kg. Further, the IC50 in series [13] is 12 nM. In series [16], the Drug uptake was 4.7. The bioavailability in series [24] turned out to be 144%.

In turn, `CC(C)(C)Cn1c(CN2C(=O)C3(CCNCC3)c3cc(F)ccc32)cc2cnc(C#N)nc21` gave a clearance in series [1] of 132 mL/min/kg. The results for the concentration at 25 h in [3] and in series [14] were 1200 nM and 119000 nM, respectively. Also, the half-life in series [4] is 6.6 h. In series [5], the Activity is listed as 36.2%. In addition, the bioavailability in series [8] worked out at 36%. In addition, the Vd in series [11] turned out to be 78.4 L/kg. In addition, the IC50 in [13] came to 78 nM. The Drug uptake in series [16] was found to be 99.

In the case of `COc1ccc2c(c1)C1(CCNCC1)C(=O)N2Cc1cc2cnc(C#N)nc2n1CC(C)(C)C`, the clearance in series [1] was 182 mL/min/kg. Moreover, the IC50 is less than 1 nM in [17], 44 nM in series [13], greater than 1000 nM in series [22] and greater than 1000 nM in series [23]. The concentration at 25 h worked out at 288 nM in [3] and 45800 nM in series [14]. The molecule also gave a half-life in series [4] of 4.9 h. In addition, in series [5], the Activity was 68%. Further, the bioavailability in series [8] was determined as 29%. Besides, in series [11], the Vd worked out at 73.6 L/kg. In addition, in series [16], the Drug uptake was 159.

For the molecule `CCCN1CCC2(CC1)NC(=O)N(Cc1cc3cnc(C#N)nc3n1CC(C)(C)C)C2=O`, the values for the concentration at 25 h in [3] and in [14] were 133 nM and 17600 nM, respectively. Also, the Activity in series [5] was 89.9%. The half-life in series [18] is 2.8 h. In series [19], the Vd came to 17.3 L/kg. The clearance in [20] is 85 mL/min/kg. The IC50 in series [13] came to 27 nM. Moreover, the Drug uptake in series [16] is 132. Further, the bioavailability in series [24] is 49%.

As to `CCCN1C(=O)NC2(CCN(Cc3cc4cnc(C#N)nc4n3CC(C)(C)C)CC2)C1=O`, the IC50 in [17] was less than 1 nM; in series [22], greater than 1000 nM; in series [23], greater than 1000 nM. Also, the concentration at 25 h is 545 nM in series [3] and 832 nM in series [14]. The Activity in [5] is 11.3%. Besides, the half-life in [18] is 1.9 h. The Vd in series [19] came to 6.7 L/kg. The molecule further showed a clearance in series [20] of 45 mL/min/kg. In [16], the Drug uptake came to 1.5. Further, the bioavailability in series [24] stood at 58%.

For the molecule `CC(C)(C)Cn1c(CN2CCC3(CC2)NC(=O)NC3=O)cc2cnc(C#N)nc21`, the IC50 is less than 1 nM in series [17], greater than 1000 nM in series [22] and greater than 1000 nM in series [23]. The concentration at 25 h was found to be 557 nM in series [3] and 381 nM in [14]. Moreover, in series [5], the Activity was -7.9%. In series [18], this molecule had a half-life of 1.6 h. For the same molecule, the Vd in [19] was determined as 5.9 L/kg. This molecule had a clearance in series [20] of 78.3 mL/min/kg. The Drug uptake in series [16] was found to be 0.7. Besides, in [24], the bioavailability was 42%.
